# Test results reported in publication PMC6980386 (Traffic (Copenhagen, Denmark), 2019).
# Experiments:
# FL huCD4 V13A = FL huCD4 V13A (Homo sapiens, UniProt P01730, V13A); assay: CADA down-modulation of cellular huCD4; assay type: cell-based
# In short: (§1)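 HEK293T cells, seeded overnight in DMEM with 10% serum, 1 mM sodium pyruvate and 0.075% NaHCO₃, were lipofected with full-length human CD4 (WT or mutant). Test compound in DMSO was added 6 h post-transfection as 1:5 serial dilutions (50–0.016 μM) for 48 h. Surface CD4 was stained with FITC/APC anti-CD4 (SK3) and read by flow cytometry. IC50 is 50% of the untreated signal, from four-parameter fits of ≥3 replicate experiments. FC is mutant/WT mean IC50.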
# FL huCD4 K26E = FL huCD4 K26E (Homo sapiens, UniProt P01730, K26E); assay: CADA down-modulation of cellular huCD4; assay type: cell-based; conditions: HEK293T, 48h
# In short: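 Transient transfection of HEK293T cells (Lipofectamine), seeded the night before. Test compound added 6 h post-transfection as a serial 1:5 dilution from 50 to 0.016 μM, then 48 h culture. Surface CD4 stained with FITC- or APC-labelled anti-human CD4 (clone SK3) and read by flow cytometry. IC50 is the concentration reducing signal to 50% of untreated control, interpolated from four-parameter curves (≥3 replicate experiments; 95% CI).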
# FL huCD4 Q24A = FL huCD4 Q24A (Homo sapiens, UniProt P01730, Q24A); assay: CADA down-modulation of cellular huCD4; assay type: cell-based
# In short: as §1
# huCD4_1–32-YFP G25A = huCD4_1–32-YFP G25A (Homo sapiens, UniProt P01730, G25A); assay: CADA inhibition of huCD4_1–32-YFP secretion; assay type: cell-based
# In short: (§2)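 HEK293T cells were lipofected with human CD4 residues 1–32 fused to the N-terminus of YFP (secreted, no membrane anchor). Test compound was added 6 h post-transfection as 1:5 serial dilutions (50–0.016 μM) for 48 h. Supernatant was captured on GFP-Trap magnetic beads for 1 h, washed in PBS, and YFP was read by flow cytometry. IC50 is 50% of the untreated control, from four-parameter fits of ≥3 replicate experiments. FC is mutant/WT mean IC50.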
# huCD4_1–32-YFP K27A = assay: CADA inhibition of huCD4_1–32-YFP secretion; assay type: cell-based, human
# In short: (§3)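 HEK293T cells were grown in DMEM with 10% FBS and 10 mM HEPES, seeded and left to adhere overnight, then transiently transfected with plasmid by Lipofectamine. Test compound was added 6 h after transfection as a 1:5 serial dilution (50 to 0.016 μM) for 48 h. Secreted YFP in the supernatant was captured on GFP-Trap magnetic beads for 1 h, washed with PBS and measured by flow cytometry. IC50 is the concentration that halves the signal relative to the untreated control, taken from a four-parameter fit of at least three replicate experiments. FC is the mutant mean IC50 divided by the WT mean IC50.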
# huCD4_1–32-YFP R3A = huCD4_1–32-YFP R3A (Homo sapiens, UniProt P01730, R3A); assay: CADA inhibition of huCD4_1–32-YFP secretion; assay type: cell-based
# In short: as §3
# huCD4_1–32-YFP A22V = huCD4_1–32-YFP A22V (Homo sapiens, UniProt P01730, A22V); assay: CADA inhibition of huCD4_1–32-YFP secretion; assay type: cell-based
# In short: as §2
# FL huCD4 V28A = FL huCD4 V28A (Homo sapiens, UniProt P01730, V28A); assay: CADA down-modulation of cellular huCD4; assay type: cell-based
# In short: as §1
# FL huCD4 A21V = FL huCD4 A21V (Homo sapiens, UniProt P01730, A21V); assay: CADA down-modulation of cellular huCD4; assay type: cell-based
# In short: as §1
# [1] = biological target: truncated huCD4 D1D2 L12A (Homo sapiens, UniProt P01730, L12A); assay: Cell-free in vitro translation and translocation; assay type: biochemical; conditions: 15 μM CADA
# In short: (§4)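 Truncated huCD4 D1D2 (lacking glycosylation sites and membrane anchor) was made by PCR and transcribed with T7. Proteinase K protection ran 30 min on ice and was quenched with PMSF. Products were separated by SDS-PAGE and imaged by phosphor imaging. The SP-cleaved band was normalised to the matching control. Data are from 2–5 independent experiments, compared with WT by Welch t test.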
# FL huCD4 WT = FL huCD4 WT (Homo sapiens, UniProt P01730); assay: CADA down-modulation of cellular huCD4; assay type: cell-based
# In short: as §1
# FL huCD4 V28K = assay: CADA down-modulation of cellular huCD4; assay type: cell-based, human; conditions: HEK293T, 48h
# In short: as §1
# huCD4_1–32-YFP Q15A;P20A = huCD4_1–32-YFP Q15A;P20A (Homo sapiens, UniProt P01730, P20A/Q15A); assay: CADA inhibition of huCD4_1–32-YFP secretion; assay type: cell-based; conditions: HEK293T, 48h
# In short: as §3
# FL huCD4 K27A = FL huCD4 K27A (Homo sapiens, UniProt P01730, K27A); assay: CADA down-modulation of cellular huCD4; assay type: cell-based
# In short: as §1
# huCD4_1–32-YFP L14A = huCD4_1–32-YFP L14A (Homo sapiens, UniProt P01730, L14A); assay: CADA inhibition of huCD4_1–32-YFP secretion; assay type: cell-based
# In short: as §3
# huCD4_1–32-YFP R8A = huCD4_1–32-YFP R8A (Homo sapiens, UniProt P01730, R8A); assay: CADA inhibition of huCD4_1–32-YFP secretion; assay type: cell-based; conditions: read-out: Secreted YFP IC50 (μM) Mean, HEK293T, CADA 48h
# In short: as §3
# FL huCD4 N2A = FL huCD4 N2A (Homo sapiens, UniProt P01730, N2A); assay: CADA down-modulation of cellular huCD4; assay type: cell-based
# In short: as §1
# FL huCD4 L19A = FL huCD4 L19A (Homo sapiens, UniProt P01730, L19A); assay: CADA down-modulation of cellular huCD4; assay type: cell-based
# In short: as §1
# FL huCD4 G4A = FL huCD4 G4A (Homo sapiens, UniProt P01730, G4A); assay: CADA down-modulation of cellular huCD4; assay type: cell-based
# In short: as §1
# truncated huCD4 D1D2 WT = truncated huCD4 D1D2 WT (Homo sapiens, UniProt P01730); assay: Cell-free in vitro translation and translocation; assay type: biochemical
# In short: as §4
# huCD4_1–32-YFP K26A = huCD4_1–32-YFP K26A (Homo sapiens, UniProt P01730, K26A); assay: CADA inhibition of huCD4_1–32-YFP secretion; assay type: cell-based
# In short: as §3
# [2] = + less, − more sensitive to CADA
# [3] = read-out: Cellular huCD4 IC50 (μM) Mean, HEK293T, CADA 48h
# [4] = read-out: Secreted YFP IC50 (μM) Mean, HEK293T, CADA 48h
structure (smiles),measurement,setting,value
"C=C1CN(S(=O)(=O)c2ccc(C)cc2)CCCN(Cc2ccccc2)CCCN(S(=O)(=O)c2ccc(C)cc2)C1 [CADA, Cyclotriazadisulfonamide]",Cellular huCD4 FC (fold change of mean IC50 relative to WT),FL huCD4 V13A; [2],−3.9
same,IC50,FL huCD4 V13A; [3],0.14 µM
same,sensitivity to CADA,FL huCD4 K26E,copied the alanine substitution phenotypes
same,Cellular huCD4 FC (fold change of mean IC50 relative to WT),FL huCD4 Q24A; [2],+2.3
same,IC50,FL huCD4 Q24A; [3],1.22 µM
same,Secreted YFP FC (fold change of mean IC50 relative to WT),huCD4_1–32-YFP G25A; [2],−3.6
same,IC50,huCD4_1–32-YFP G25A; [4],0.35 µM
same,Secreted YFP FC (fold change of mean IC50 relative to WT),huCD4_1–32-YFP K27A; [2],>+39
same,IC50,huCD4_1–32-YFP K27A; [4],> 50 µM
same,Secreted YFP FC (fold change of mean IC50 relative to WT),huCD4_1–32-YFP R3A; [2],+1.6
same,IC50,huCD4_1–32-YFP R3A; [4],1.99 µM
same,Secreted YFP FC (fold change of mean IC50 relative to WT),huCD4_1–32-YFP A22V; [2],+1.2
same,IC50,huCD4_1–32-YFP A22V; [4],1.58 µM
same,Cellular huCD4 FC (fold change of mean IC50 relative to WT),FL huCD4 V28A; [2],1.00
same,IC50,FL huCD4 V28A; [3],0.54 µM
same,Cellular huCD4 FC (fold change of mean IC50 relative to WT),FL huCD4 A21V; [2],+1.6
same,IC50,FL huCD4 A21V; [3],0.87 µM
same,sensitivity of translocation towards CADA compared to WT,[1],higher sensitivity towards CADA
same,Cellular huCD4 FC (fold change of mean IC50 relative to WT),FL huCD4 WT; [2],1.00
same,IC50,FL huCD4 WT; [3],0.54 µM
same,increase in sensitivity to CADA (smaller IC50) relative to WT,FL huCD4 V28K,more than 3 fold
same,sensitivity to CADA,huCD4_1–32-YFP Q15A;P20A,no longer responded to CADA
same,Cellular huCD4 FC (fold change of mean IC50 relative to WT),FL huCD4 K27A; [2],+2.4
same,IC50,FL huCD4 K27A; [3],1.3 µM
same,Secreted YFP FC (fold change of mean IC50 relative to WT),huCD4_1–32-YFP L14A; [2],−1.1
same,IC50,huCD4_1–32-YFP L14A; [4],1.12 µM
same,IC50,huCD4_1–32-YFP R8A,> 50 µM
same,Cellular huCD4 FC (fold change of mean IC50 relative to WT),FL huCD4 N2A; [2],+1.4
same,IC50,FL huCD4 N2A; [3],0.73 µM
same,Cellular huCD4 FC (fold change of mean IC50 relative to WT),FL huCD4 L19A; [2],+1.9
same,IC50,FL huCD4 L19A; [3],1.04 µM
same,Cellular huCD4 FC (fold change of mean IC50 relative to WT),FL huCD4 G4A; [2],−1.5
same,IC50,FL huCD4 G4A; [3],0.35 µM
same,inhibition of translocation by CADA,"truncated huCD4 D1D2 WT; 15 μM CADA vs DMSO, rabbit reticulocyte lysate, ovine microsomes",75%
same,effect of CADA on co-translational translocation,truncated huCD4 D1D2 WT; increasing doses of CADA,dose-dependently prevented by CADA
same,Secreted YFP FC (fold change of mean IC50 relative to WT),huCD4_1–32-YFP K26A; [2],>+39
same,IC50,huCD4_1–32-YFP K26A; [4],> 50 µM
